Experimental data published in ChEMBL document CHEMBL4024746, “Nonpyrogenic Molecular Adjuvants Based on norAbu-Muramyldipeptide and norAbu-Glucosaminyl Muramyldipeptide: Synthesis, Molecular Mechanisms of Action, and Biological Activities in Vitro and in Vivo” (J Med Chem, 2017).
Active and inactive are the calls of the source. The calls are words filed in the database; no cut-off is given here.

Legend:
Oryctolagus cuniculus [1] = assay: Toxicity in Chinchilla rabbit assessed as necrosis at site of application at 100 nmol/kg, iv using micellar formulation measured up to 2 months post dose; type: organism-based; details: in vivo
Oryctolagus cuniculus [2] = assay: Toxicity in Chinchilla rabbit assessed as skin irritation at 100 nmol/kg, iv using micellar formulation measured up to 2 months post dose; type: organism-based; details: in vivo
Oryctolagus cuniculus [3] = assay: Toxicity in Chinchilla rabbit assessed as behavioral changes at 100 nmol/kg, iv using micellar formulation measured up to 2 months post dose; type: organism-based; details: in vivo
[4] = Solubility of the compound in PBS; type: physicochemical; details: buffer
[5] = target: Nucleotide-binding oligomerization domain-containing protein 2 (Homo sapiens) (UniProt Q9HC29); assay: Agonist activity at human NOD2 receptor expressed in mouse Raw-Blue reporter cells at 10 uM after 24 hrs in presence of GSK717 by SEAP reporter gene assay
Chain of Nucleotide-binding oligomerization domain-containing protein 2 (Homo sapiens) (Q9HC29 whole entry, the tested form may be a part): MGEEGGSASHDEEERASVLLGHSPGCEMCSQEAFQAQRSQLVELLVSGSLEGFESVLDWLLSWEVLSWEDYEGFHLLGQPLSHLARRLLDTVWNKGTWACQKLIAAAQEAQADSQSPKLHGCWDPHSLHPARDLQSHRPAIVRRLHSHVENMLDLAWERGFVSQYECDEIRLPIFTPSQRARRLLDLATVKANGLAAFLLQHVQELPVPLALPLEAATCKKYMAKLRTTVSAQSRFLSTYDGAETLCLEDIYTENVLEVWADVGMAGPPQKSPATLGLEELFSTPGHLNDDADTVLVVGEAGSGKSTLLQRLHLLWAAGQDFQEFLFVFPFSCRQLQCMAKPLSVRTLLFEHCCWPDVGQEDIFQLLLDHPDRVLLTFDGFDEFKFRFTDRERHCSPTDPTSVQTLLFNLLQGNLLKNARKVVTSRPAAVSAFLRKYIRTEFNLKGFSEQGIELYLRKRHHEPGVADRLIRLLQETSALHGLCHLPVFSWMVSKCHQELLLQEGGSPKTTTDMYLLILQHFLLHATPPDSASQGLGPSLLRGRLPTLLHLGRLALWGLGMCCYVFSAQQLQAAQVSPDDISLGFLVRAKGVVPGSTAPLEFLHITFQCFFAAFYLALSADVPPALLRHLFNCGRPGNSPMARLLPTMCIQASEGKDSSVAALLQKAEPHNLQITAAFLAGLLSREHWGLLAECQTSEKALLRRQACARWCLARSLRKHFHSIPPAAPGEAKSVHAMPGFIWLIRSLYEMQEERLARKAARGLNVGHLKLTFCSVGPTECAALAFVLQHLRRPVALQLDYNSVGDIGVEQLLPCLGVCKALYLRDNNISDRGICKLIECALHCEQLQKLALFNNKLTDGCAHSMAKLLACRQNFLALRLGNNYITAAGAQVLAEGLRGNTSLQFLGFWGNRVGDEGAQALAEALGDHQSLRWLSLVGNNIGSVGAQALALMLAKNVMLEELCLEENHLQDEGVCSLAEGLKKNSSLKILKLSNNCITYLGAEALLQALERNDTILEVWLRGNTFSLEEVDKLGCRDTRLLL

Mus musculus [6] = assay: Immuno-stimulatory activity in ICR mouse assessed as induction of GM-progenitor cell proliferation in serum at […], sc using liposomal formulation measured after 6 hrs; type: functional, organism-based
Outline: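 Female ICR mice, 3 months old, four per group, given liposomal preparations sc at 100 nmol per dose in 200 μL. Serum collected 6 h later and added to cultured granulocyte–monocyte progenitors. GM-CFU colonies counted, with serum-free cells as baseline. Dunnett's test is used versus the infusion-solution control.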

[7] = Solubility of the compound in DMSO; type: physicochemical
[8] = target: Nucleotide-binding oligomerization domain-containing protein 2 (Homo sapiens) (UniProt Q9HC29); assay: Agonist activity at human NOD2 receptor expressed in mouse Raw-Blue reporter cells at 10 uM after 48 hrs by SEAP reporter gene assay; type: cell-based
Outline: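 RAW 264.7-derived RAW-Blue cells carrying an NF-κB/AP-1-inducible SEAP reporter, exposed to compounds at 10 μM for 48 h. Colorimetric SEAP read-out at 650 nm. MDP serves as positive control. ANOVA with Dunnett's test versus untreated cells and versus MDP.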

Oryctolagus cuniculus [9] = assay: Toxicity in New Zealand albino rabbit assessed as necrosis at site of application at 100 nmol/kg, sc using liposomal formulation measured up to 2 months post dose; type: organism-based; details: in vivo
Oryctolagus cuniculus [10] = assay: Toxicity in New Zealand albino rabbit assessed as behavioral changes at 100 nmol/kg, sc using liposomal formulation measured up to 2 months post dose; type: organism-based; details: in vivo
Oryctolagus cuniculus [11] = assay: Pyrogenic activity in New Zealand albino rabbit assessed as change in maximum body temperature at 100 nmol/kg, sc using liposomal formulation measured at 30 mins time intervals for 9 to 24 hrs (reference value: 0.2 degC); type: toxicity, organism-based; details: in vivo
Outline: (§1)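 Standard rabbit pyrogenicity test, three animals per group, iv or modified sc application of free (micellar) or liposomal formulations. Maximum temperature rise (+ΔTmax) summed per group; sum below 1.1 °C classed as nonpyrogenic. Temperature followed a further 24 h for delayed pyrogenicity.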

Oryctolagus cuniculus [12] = assay: Pyrogenic activity in Chinchilla rabbit assessed as change in maximum body temperature at 100 nmol/kg, iv using micellar foemulation measured at 30 mins time intervals; type: toxicity, organism-based; details: in vivo, 0.5 h; outline: as §1
[13] = target: Nucleotide-binding oligomerization domain-containing protein 2 (Homo sapiens) (UniProt Q9HC29); assay: Agonist activity at human NOD2 receptor expressed in mouse Raw-Blue reporter cells at 10 uM after 48 hrs in presence of gefitinib by SEAP reporter gene assay; type: cell-based
[14] = Solubility of the compound in ethanol; type: physicochemical
Oryctolagus cuniculus [15] = assay: Toxicity in New Zealand albino rabbit assessed as weight loss at 100 nmol/kg, sc using liposomal formulation measured up to 2 months post dose; type: organism-based; details: in vivo
[16] = target: NACHT, LRR and PYD domains-containing protein 3 (Homo sapiens, UniProt Q96P20); assay: Agonist activity at NLRP3 in human […] cells assessed as induction of LPS-induced IL-1beta secretion by HEK-Blue reporter cell based assay
Chain of NACHT, LRR and PYD domains-containing protein 3 (Q96P20 whole entry, the tested form may be a part): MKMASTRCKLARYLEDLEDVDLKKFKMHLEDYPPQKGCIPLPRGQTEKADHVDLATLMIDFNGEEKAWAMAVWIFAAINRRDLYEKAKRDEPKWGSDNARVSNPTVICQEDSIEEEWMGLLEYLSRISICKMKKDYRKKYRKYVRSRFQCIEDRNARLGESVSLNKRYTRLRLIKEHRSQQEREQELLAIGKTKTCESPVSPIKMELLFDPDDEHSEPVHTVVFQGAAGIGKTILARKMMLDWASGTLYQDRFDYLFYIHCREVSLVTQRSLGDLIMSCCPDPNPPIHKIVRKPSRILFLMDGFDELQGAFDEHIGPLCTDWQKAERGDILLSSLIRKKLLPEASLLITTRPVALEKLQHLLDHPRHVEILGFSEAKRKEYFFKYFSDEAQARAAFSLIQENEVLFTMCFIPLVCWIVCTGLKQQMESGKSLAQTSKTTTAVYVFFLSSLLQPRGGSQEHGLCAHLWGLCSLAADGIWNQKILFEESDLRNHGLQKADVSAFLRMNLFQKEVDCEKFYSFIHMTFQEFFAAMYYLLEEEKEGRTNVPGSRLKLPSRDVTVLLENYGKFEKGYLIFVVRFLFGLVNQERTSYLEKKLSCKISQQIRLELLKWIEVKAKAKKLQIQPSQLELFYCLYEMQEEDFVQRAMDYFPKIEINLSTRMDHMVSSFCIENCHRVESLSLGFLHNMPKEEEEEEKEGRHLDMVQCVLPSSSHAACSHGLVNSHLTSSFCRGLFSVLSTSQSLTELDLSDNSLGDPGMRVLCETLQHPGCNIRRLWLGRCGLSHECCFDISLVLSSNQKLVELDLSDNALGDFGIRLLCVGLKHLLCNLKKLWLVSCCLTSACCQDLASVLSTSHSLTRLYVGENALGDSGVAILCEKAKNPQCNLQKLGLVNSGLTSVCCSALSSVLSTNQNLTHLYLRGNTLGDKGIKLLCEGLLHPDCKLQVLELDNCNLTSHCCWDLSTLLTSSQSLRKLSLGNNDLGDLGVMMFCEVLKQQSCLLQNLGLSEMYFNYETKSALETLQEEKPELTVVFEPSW
Outline: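 THP1-Null cells stimulated with compounds; mature IL-1β released is detected with HEK-Blue IL-1β cells through SEAP reporter activity in the supernatant, read colorimetrically with QUANTI-Blue. ATP serves as positive standard. Untreated HEK-Blue IL-1β cells serve as negative control; comparison by ANOVA with Dunnett's test.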

Oryctolagus cuniculus [17] = assay: Toxicity in Chinchilla rabbit assessed as weight loss at 100 nmol/kg, iv using micellar formulation measured up to 2 months post dose; type: organism-based; details: in vivo
[18] = target: T1, Nucleotide-binding oligomerization domain-containing protein 1 (Homo sapiens) (UniProt Q9Y239); assay: Agonist activity at human NOD1 receptor expressed in HEK-Blue reporter cells at 10 uM after 48 hrs by SEAP reporter gene assay; type: cell-based
T1 sequence (whole entry): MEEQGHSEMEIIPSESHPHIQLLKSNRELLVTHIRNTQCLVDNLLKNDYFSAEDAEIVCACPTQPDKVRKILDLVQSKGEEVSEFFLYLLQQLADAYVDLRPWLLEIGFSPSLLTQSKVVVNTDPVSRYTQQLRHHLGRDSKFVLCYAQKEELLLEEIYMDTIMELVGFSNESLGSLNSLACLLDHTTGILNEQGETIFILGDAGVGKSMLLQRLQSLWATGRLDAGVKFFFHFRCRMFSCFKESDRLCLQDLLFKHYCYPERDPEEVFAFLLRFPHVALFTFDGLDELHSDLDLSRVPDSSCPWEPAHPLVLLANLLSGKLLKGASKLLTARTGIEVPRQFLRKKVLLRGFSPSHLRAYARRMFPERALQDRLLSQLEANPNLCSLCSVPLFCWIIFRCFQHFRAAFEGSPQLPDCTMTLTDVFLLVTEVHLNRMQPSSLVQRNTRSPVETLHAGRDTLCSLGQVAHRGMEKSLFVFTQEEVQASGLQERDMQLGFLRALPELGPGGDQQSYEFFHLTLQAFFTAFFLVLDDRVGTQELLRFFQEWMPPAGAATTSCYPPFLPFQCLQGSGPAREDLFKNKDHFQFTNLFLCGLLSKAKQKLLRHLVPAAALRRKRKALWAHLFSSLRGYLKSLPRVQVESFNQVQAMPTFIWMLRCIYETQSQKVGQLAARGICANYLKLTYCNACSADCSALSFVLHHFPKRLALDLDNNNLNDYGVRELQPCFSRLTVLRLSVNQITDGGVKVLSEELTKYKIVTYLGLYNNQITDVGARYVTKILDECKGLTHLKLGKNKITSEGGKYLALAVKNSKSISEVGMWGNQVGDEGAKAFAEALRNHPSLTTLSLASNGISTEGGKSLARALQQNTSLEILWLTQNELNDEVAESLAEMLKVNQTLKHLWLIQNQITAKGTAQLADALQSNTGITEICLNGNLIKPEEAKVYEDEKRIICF
Outline: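 HEK293 cells cotransfected with human NOD1 and an NF-κB/AP-1-inducible SEAP reporter, exposed to compounds at 10 μM for 48 h. SEAP is read at 650 nm with QUANTI-Blue. Diaminopimelic acid derivatives serve as NOD1 positive controls. Dunnett's test is used versus untreated cells.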

Oryctolagus cuniculus [19] = assay: Toxicity in New Zealand albino rabbit assessed as skin irritation at 100 nmol/kg, sc using liposomal formulation measured up to 2 months post dose; type: organism-based; details: in vivo
Mus musculus [20] = assay: Adjuvant activity in OspA immunized BALB/c mouse assessed as induction of total IgG2a antibody production administered id loaded in rOspA proteoliposomes measured 14 days after boost immunization by ELISA; type: functional
Outline: (§2)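 Female BALB/c mice, 6−8 weeks, five per group, immunized id with His-tagged rOspA (endotoxin below 2.5 EU/mg) on metallochelation liposomes (EPC/POPG/DOGS-NTA-Ni/adjuvant 71:19:5:5), 20 μg rOspA per dose; boost 14 days after prime. Pooled sera taken 14 days post-boost, run in duplicate by ELISA on 100 ng/well tag-free rOspA, diluted 1:1000–1:32000; reported as mean OD490 ± SD at 1:8000.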

Mus musculus [21] = assay: Adjuvant activity in OspA immunized BALB/c mouse assessed as induction of total Ig antibody production administered id loaded in rOspA proteoliposomes measured 14 days after boost immunization by ELISA; type: functional; outline: as §2
Mus musculus [22] = assay: Adjuvant activity in OspA immunized BALB/c mouse assessed as induction of total IgG1 antibody production administered id loaded in rOspA proteoliposomes measured 14 days after boost immunization by ELISA; type: functional; outline: as §2
Mus musculus [23] = assay: Toxicity in BALB/c mouse assessed as local reactions at site of drug application administered id loaded in rOspA proteoliposomes; details: in vivo, other
Outline: (§3)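 Female BALB/c mice immunized id with rOspA metallochelation proteoliposomes carrying the adjuvant, prime and boost 14 days apart; injection sites inspected for irritation or local reactions.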

Mus musculus [24] = assay: Toxicity in BALB/c mouse assessed as irritation at site of drug application administered id loaded in rOspA proteoliposomes; details: in vivo, other; outline: as §3
Oryctolagus cuniculus [25] = assay: Pyrogenic activity in New Zealand albino rabbit assessed as change in maximum body temperature at 25 ug/kg, sc using liposomal formulation measured at 30 mins time intervals for 9 to 24 hrs (reference value: 0.2 degC); type: organism-based; details: in vivo, 0.025 mg/kg

SMILES	Activity (Oryctolagus cuniculus [1])	Activity (Oryctolagus cuniculus [2])	Activity (Oryctolagus cuniculus [3])	Activity [5]	Activity (Mus musculus [6])	Activity [8]	Activity (Oryctolagus cuniculus [9])	Activity (Oryctolagus cuniculus [10])	deltaT (Oryctolagus cuniculus [11]) [°C]	deltaT (Oryctolagus cuniculus [12]) [°C]	Activity [13]	Activity (Oryctolagus cuniculus [15])	Activity [16]	Activity (Oryctolagus cuniculus [17])	Activity [18]	Activity (Oryctolagus cuniculus [19])	Activity (Mus musculus [21])	Activity (Mus musculus [22])	Activity (Mus musculus [23])	Activity (Mus musculus [24])	other results
CCCCCCCCCCCCCCC(CCCCCCCCCCCCCC)C(=O)N[C@H]1[C@H](O[C@H]2[C@H](OCC(=O)N[C@@H](CC)C(=O)N[C@H](CCC(=O)O)C(N)=O)[C@@H](NC(C)=O)C(O)O[C@@H]2CO)O[C@H](CO)[C@@H](O)[C@@H]1O (some centres not stated)	Non-Toxic	Non-Toxic	Non-Toxic	inactive	inactive	Active	Non-Toxic	Non-Toxic	0.5	0.7	inactive	Non-Toxic	Active	Non-Toxic	inactive	Non-Toxic					solubility [4]: Soluble; solubility [7]: Soluble; solubility [14]: Insoluble
CCCCCCCCCCCCCCC(CCCCCCCCCCCCCC)C(=O)NCCCC[C@H](NC(=O)CC[C@@H](NC(=O)[C@H](CC)NC(=O)CO[C@H]1[C@H](O)[C@@H](CO)OC(O)[C@@H]1NC(C)=O)C(N)=O)C(=O)O (some centres not stated)	Non-Toxic	Non-Toxic	Non-Toxic	inactive	Active	Active	Non-Toxic	Non-Toxic	0.6	0.7	inactive	Non-Toxic	Active	Non-Toxic	inactive	Non-Toxic	Active	Active	Non-Toxic	Non-Toxic	Activity (Mus musculus [20]): Active
CC(=O)N[C@H]1C(O)O[C@H](CO)[C@@H](O)[C@@H]1O[C@H](C)C(=O)N[C@@H](C)C(=O)N[C@H](CCC(=O)O)C(N)=O (some centres not stated) [MURAMYL DIPEPTIDE]				inactive	Active	Active				2.9	inactive		Active		inactive		Active	Active	Non-Toxic	Non-Toxic	deltaT (Oryctolagus cuniculus [25]): 2.7 °C
